# Screening results as filed in PubChem BioAssay.
# M1 agonist – M1 muscarinic receptor agonists, primary screen, CHO-M1 cells, Fluo-4 calcium, agonist mode | 64,000 tested, 3% active | B-score at 10 µM | Fluo-4 calcium fluorescence; active compounds read high;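 active = fluorescence rise, raw or as B-score row- and column-corrected plate score, outside the 99.7% band of its plate's samples, either direction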
# D1 mod – D1 CRE-luciferase signal change, two-sided – cell-based, HEK293 D1, dopamine EC30, D1 allosteric modulator project, primary screen | B-score at 10 µM | D(1A) dopamine receptor (Homo sapiens), P21728 | dopamine EC30 potentiation; actives deviate in either direction | AID 641, 2007 | 58,000 tested, 5.9% active;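 active = luminescence count or its row- and column-corrected plate score outside the 99.7% band of the plate's sample wells, on either side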
# M1 antag – antagonists of rat M1 muscarinic receptor | Muscarinic acetylcholine receptor M1 (Rattus norvegicus), P08482 | CHO-M1 cells, Fluo-4 calcium, ACh EC80 antagonist mode; active compounds read low | B-score at 10 µM | 64,000 tested, 3.4% active | AID 628, 2007;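 active = calcium fluorescence response, raw or row-and-column corrected B-score, differing from the plate sample mean either way at a set confidence level, mostly lower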
# AP complement – alternative complement pathway inhibitors, primary screen, biochemical, ELISA, human serum, orthogonally pooled compounds | AID 1235, 2008 | LPS-coated ELISA, C3 deposition; tested in compound mixtures | inhibition, % at 5 µM | 62,000 tested, 0.08% active;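 active = inhibition above 30% in each of the two pooled mixtures holding the compound, so the lower value exceeds 30%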
#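 Test system – human serum alternative complement pathway, C3 deposition on LPS-coated wells · Buffer or medium – diluted human serum in Mg2+-EGTA GVB++ · Compound dosing – 5 µM each compound, pools of ten, 50 µM per pool · Schedule – 1 h serum-compound exposure at 37 °C · Measured by – Anti-C3 ELISA, OD 450 nm · Read-out basis – percent inhibition of C3 deposition onto LPS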
# Htt clearance – clearance of mutant huntingtin inclusions, primary screen, imaging, HeLa Exon1htt(103Q)mCFP, confocal imaging. 47,000 tested, 0.42% active. aggregate imaging; zero = plate's median compound well. AID 853, 2007. inhibition, % at 1.5 µM;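 active = inhibition of aggregate fluorescence above about 70%, also judged a hit by eye on the cell image, limit read from the data, passing the limit was not always enough; inconclusive = no rule stated for this call; inactive = not judged a hit on image review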;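 note: cells exposed to compound for three days before fixation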
# M1 ag confirm – rat M1 muscarinic receptor agonists, confirmation, CHO-M1 cells, Fluo-4 calcium, duplicate retest | shares compounds with M1 agonist | Fluo-4 calcium fluorescence, agonist mode; actives lie on both sides | fluorescence change (max-min) at 10 µM | 1,700 tested, 19% active | AID 1488, 2009;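 active = fluorescence change differs from the solvent-only DMSO control mean at a set confidence level in both duplicate runs; inconclusive = differs from solvent-only control mean in just one of two runs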;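 note: an EC20 dose of acetylcholine follows compound addition during the same imaging run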
# M4 ag counter – agonist activity at rat M4 receptor, confirmation, counter-screen for M1 allosteric modulator project, cell-based, agonist mode. shares compounds with M1 agonist. CHO M4/Gqi5 cells, Fluo-4 calcium fluorescence; actives lie on both sides. fluorescence change (max-min) at 10 µM. 1,700 tested, 9% active;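 active = fluorescence change differing from the plate's solvent-only control wells at 99.7% confidence in both duplicates, whether higher or lower; inconclusive = differs from solvent controls in only one of two duplicates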
# Target sequence (P08485 whole entry, looked up): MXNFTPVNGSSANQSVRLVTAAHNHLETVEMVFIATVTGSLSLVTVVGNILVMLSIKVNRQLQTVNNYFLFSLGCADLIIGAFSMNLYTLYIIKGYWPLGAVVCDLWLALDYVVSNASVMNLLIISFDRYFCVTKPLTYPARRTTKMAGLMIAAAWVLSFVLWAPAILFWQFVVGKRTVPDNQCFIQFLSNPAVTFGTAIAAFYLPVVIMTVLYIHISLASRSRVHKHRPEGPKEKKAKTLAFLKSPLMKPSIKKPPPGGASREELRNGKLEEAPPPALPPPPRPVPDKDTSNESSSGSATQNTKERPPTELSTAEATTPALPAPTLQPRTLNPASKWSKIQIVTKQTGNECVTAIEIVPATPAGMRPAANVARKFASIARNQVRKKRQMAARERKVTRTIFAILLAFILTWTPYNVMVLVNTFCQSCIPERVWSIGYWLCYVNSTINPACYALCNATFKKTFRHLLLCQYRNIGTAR
# Hits are given with their value; – = inactive; ? = inconclusive; · = no result given. This is a sample that favours compounds with a hit; in the whole collection about 9% have one here.
SMILES,M1 agonist,D1 mod,M1 antag,AP complement,Htt clearance,M1 ag confirm,M4 ag counter
Cn1cnnc1Sc1nc2ccccc2nc1NS(=O)(=O)c1ccccc1,–,–,–,–,·,·,·
COc1ccc(C)cc1NS(=O)(=O)c1cccc2nonc12,–,–,–,–,·,·,·
O=C(CCCCCn1c(=O)[nH]c2ccccc2c1=O)N1CCN(Cc2ccc3c(c2)OCO3)CC1,3.7,–,–,–,–,–,–
O=C(OCn1nnc2ccccc2c1=O)C1COc2ccccc2O1 (centres undefined),–,–,–,–,–,·,·
Cc1nc(NC(C)c2ccccc2)c2oc3ccccc3c2n1 (centres undefined),3.3,–,–,–,–,–,–
COc1ccc(CCNC2=NCC(C)S2)cc1 (centres undefined),30.7,·,–,–,·,–,?
COc1ccc(CCNc2oc(COc3ccc(Br)cc3)nc2C#N)cc1OC,4.9,·,–,–,–,-24,-72
COc1ccc(OC)c(N/C(C)=C/C(=O)c2ccc(C)o2)c1,5.9,–,–,–,–,?,–
O=C(CSc1nnc(-c2ccc(S(=O)(=O)N3CCCC3)cc2)o1)NCc1ccco1,–,–,–,·,·,·,·
COc1ccc(C(=O)Nc2c(N)nc(SCC(=O)N3CCCCCC3)[nH]c2=O)cc1OC,–,–,–,–,·,·,·
CCOc1ccc2nc(NC(=O)C3CCCN(S(=O)(=O)c4c(C)noc4C)C3)sc2c1 (centres undefined),–,–,–,–,·,·,·
CCOC(=O)CSC1=C(C#N)C(c2ccc(Cl)cc2)CC(=O)N1 (centres undefined),3,–,–,–,–,–,?
O=C(NCc1ccncc1)C12CC3CC(CC(C3)C1)C2,–,–,–,–,–,·,·
O=C(NCc1ccco1)c1sc(=S)n2c1[nH]c(=O)c1ccccc12,12,–,–,–,–,–,–
Cc1ccc(C2N(c3ccc(Cl)c(Cl)c3)C(=O)C3CCCN32)o1 (centres undefined),6.7,–,–,–,–,?,–
Cc1ccc(-n2ncc3c(NCCCn4ccnc4)ncnc32)c(C)c1,–,·,–,–,·,·,·
O=C(NCc1cccs1)Nc1ccc2c(c1)OCO2,3.1,–,–,–,–,?,–
O=C(c1cccs1)c1no[n+]([O-])c1C(=O)c1cccs1,12,–,-3.2,–,·,–,–
O=C(c1ccc2c3c(cccc13)CC2)N1CCN(c2ncccn2)CC1,–,–,–,–,–,·,·
CCN1CCN(c2nc3c(C)cccn3c(=O)c2/C=C(\C#N)S(=O)(=O)c2ccc(C)cc2)CC1,9.7,–,–,·,–,?,–
O=C1c2ccccc2C(=O)N1CCc1nc2ccccc2c(=O)n1Cc1ccco1,9.4,–,–,–,·,–,–
CCCCNC(=O)CC1Nc2ccccc2NC1=O (centres undefined),7.9,–,–,–,·,–,?
CN(C)c1ccc(/C=C/c2cc[n+]([O-])cc2)cc1,247,–,–,–,–,876,895
CC(C)NC(=O)CSc1nnc(-c2ccc(S(=O)(=O)N3CCCC3)cc2)n1CC1CCCO1 (centres undefined),–,·,–,–,–,·,·
COc1ccc(N(CC(=O)Nc2cccc(OC)c2)S(=O)(=O)c2c(C)nn(C)c2C)cc1,–,·,–,–,·,·,·
SMILES,M1 agonist,D1 mod,M1 antag,AP complement,Htt clearance,M1 ag confirm,M4 ag counter
CCn1c(Cc2ccc(OC)cc2)nnc1SCC(=O)Nc1cccc(C(=O)OC)c1,–,–,–,–,–,·,·
CCOC(=O)N1CCN(C(=O)c2cccn3c(=O)c4sccc4nc23)CC1,–,–,–,–,–,·,·
O=S(=O)(Nc1ccc(N2CCCCC2)cc1)c1cccs1,–,–,–,–,·,·,·
c1ccc(-c2ccc(OCCCn3cncn3)cc2)cc1,–,·,–,–,–,·,·
O=C(NC1CCCC1)c1sc(=S)n2c1[nH]c(=O)c1ccccc12,–,–,–,–,–,·,·
CC(=O)[C@H]1[C@@H]2C(=O)N(c3cccc(Cl)c3)C(=O)[C@@H]2[C@H]2c3ccccc3C=CN21,6.4,·,–,·,–,98,?
CCOC(=O)c1ccc2[nH]c(C)c(C)c2c1,·,·,·,·,–,·,·
COc1cccc(-c2nc(CS(=O)(=O)CC(=O)N3CCc4ccccc43)c(C)o2)c1,·,·,·,·,–,·,·
O=C(CSc1nnc(C23CC4CC(CC(C4)C2)C3)o1)Nc1ccc(N2CCOCC2)c(Cl)c1,–,–,–,–,–,·,·
Fc1ccc(Sc2cc(Cl)c(-c3ccccc3)nn2)cc1,·,·,·,·,–,·,·
Cc1ccc(S(=O)(=O)N(CC(=O)NCCC2=CCCCC2)Cc2ccccc2)cc1,·,·,·,·,–,·,·
O=C(CCCn1c(=S)[nH]c2cc3c(cc2c1=O)OCO3)N1CCN(c2ccccc2)CC1,3.2,–,–,–,·,?,–
O/N=C1\CCc2cc(Cl)ccc21,5.48,·,–,·,–,–,–
Cn1c(=O)n(Cc2ccccc2)c(=O)c2c1nc(NCC1CCCO1)n2Cc1ccccc1 (centres undefined),–,–,–,–,·,·,·
CCOC(=O)N1CCN(S(=O)(=O)c2ccc(C)cc2)C1c1ccccc1 (centres undefined),3.2,–,–,–,–,–,–
CCOC(=O)C1=C(C)OC(N)=C(C#N)C1c1cc(Cl)c(OCC(N)=O)c(OC)c1 (centres undefined),·,·,·,·,–,·,·
Cc1c(C(=O)NCCC2=CCCCC2)oc2ccc(S(=O)(=O)N3CCOCC3)cc12,15,·,-2.9,–,–,?,–
CCN(CC)S(=O)(=O)c1ccc(C(=O)OCn2nnc3ccccc3c2=O)cc1,6.24,–,–,·,–,–,?
COc1ccc(OC)c(S(=O)(=O)Nc2ccc(O)c3ccccc23)c1,–,–,–,–,–,·,·
O=C1CC(=O)N(Cc2ccco2)C(=O)N1,3,–,–,–,·,?,–
O=C(c1ccc(S(=O)(=O)N2CCCCC2)cc1)N1CCN(Cc2ccc3c(c2)OCO3)CC1,–,–,–,–,–,·,·
COc1cc(OC)cc(C(=O)Nc2cccc(N3CCCC3)c2)c1,–,–,–,–,–,·,·
O=C(c1cccnc1)N1CCN(C(=O)c2ccccc2F)CC1,–,–,–,–,–,·,·
CCCCCn1c(CCNC(=O)c2cccs2)nc2ccccc21,10.9,·,–,·,·,-30,–
O=C(c1nc2nc(-c3cccs3)cc(C(F)(F)F)n2n1)N1CCN(Cc2ccccc2)CC1,·,·,·,·,–,·,·
COc1cc(CSc2nnnn2-c2ccc(C)cc2)cc(OC)c1OC,5.8,–,-2.5,–,·,–,?
